Reference: ChEMBL document CHEMBL1129499, “Azole endothelin antagonists. 3. Using delta log P as a tool to improve absorption” (J Med Chem, 1996)

Tests used:
[1] = Total absorption was estimated by area under curve (AUC) after intraduodenal administration in rat; design: concentration or dose not given beside the values; details: in vivo, id
Endothelin-1 receptor = molecular target: T1, Endothelin-1 receptor (Homo sapiens, UniProt P25101); assay: Inhibitory activity was evaluated against human Endothelin A receptor
T1 sequence (P25101 whole entry): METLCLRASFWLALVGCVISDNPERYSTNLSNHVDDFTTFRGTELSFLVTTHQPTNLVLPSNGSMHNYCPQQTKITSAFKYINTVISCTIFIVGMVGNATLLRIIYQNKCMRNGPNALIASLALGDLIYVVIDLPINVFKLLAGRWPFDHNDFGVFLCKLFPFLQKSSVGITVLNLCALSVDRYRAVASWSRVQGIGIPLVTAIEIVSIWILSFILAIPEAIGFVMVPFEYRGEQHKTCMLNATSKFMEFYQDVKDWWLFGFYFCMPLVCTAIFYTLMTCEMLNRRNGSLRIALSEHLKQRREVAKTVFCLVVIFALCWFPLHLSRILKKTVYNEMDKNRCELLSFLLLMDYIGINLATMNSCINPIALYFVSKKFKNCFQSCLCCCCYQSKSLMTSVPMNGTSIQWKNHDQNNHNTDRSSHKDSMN
Method in brief: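 Human ETA or ETB receptors expressed in CHO cells. Binding inhibition tested at 11 concentrations from 10⁻¹⁰ to 10⁻⁵ M, in duplicate.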

[2] = molecular target: T2, Endothelin receptor type B (Homo sapiens, UniProt P24530); assay: Inhibitory activity was evaluated against human Endothelin B receptor
T2 sequence (P24530 whole entry): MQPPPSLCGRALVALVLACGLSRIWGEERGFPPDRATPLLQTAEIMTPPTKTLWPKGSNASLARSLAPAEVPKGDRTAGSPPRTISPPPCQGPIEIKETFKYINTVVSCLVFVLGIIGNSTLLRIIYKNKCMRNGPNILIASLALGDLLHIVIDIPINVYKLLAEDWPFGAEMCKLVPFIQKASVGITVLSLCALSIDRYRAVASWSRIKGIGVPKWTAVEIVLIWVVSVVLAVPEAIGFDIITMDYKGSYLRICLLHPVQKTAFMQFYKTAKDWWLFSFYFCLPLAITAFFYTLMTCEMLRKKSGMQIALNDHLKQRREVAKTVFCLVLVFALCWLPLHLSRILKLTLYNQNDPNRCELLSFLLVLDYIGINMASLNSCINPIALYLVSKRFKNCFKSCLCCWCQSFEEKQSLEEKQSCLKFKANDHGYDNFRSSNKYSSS
Method in brief: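 Human ETA or ETB receptors expressed in CHO cells. Binding inhibition tested at 11 concentrations from 10⁻¹⁰ to 10⁻⁵ M, in duplicate. IC50 is the mean of at least 2 measurements (n = 2).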

[3] = Partition coefficient by standard shake-flask techniquesat 37 C, using octanol and cyclohexane; format: physicochemical
Method in brief: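 Shake-flask partitioning at 37 °C. About 1 mg of compound dissolved in 4.5 mL 0.05 M PIPES, pH 6.5. Aqueous aliquot shaken 2 h with an equal volume of octanol (H-bonding) or cyclohexane (non-H-bonding), then centrifuged. Both phases assayed by HPLC. Delta log P is derived from the octanol and cyclohexane log D values. Mean of at least two determinations.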

logD (pH 6.5) = details: buffer
[4] = Oral bioavailability of compound at a dose of 10 mg/kg was determined in rat; format: ADME, organism-based; details: in vivo
Method in brief: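 Male Sprague-Dawley rats, n = 4 per group. 10 mg/kg given by gavage or as a slow iv bolus into the jugular vein, 10 mg/mL in ethanol–propylene glycol–D5W (20:30:50) with 1 equiv NaOH. Tail-vein plasma sampled up to 12 h and assayed by HPLC after extraction. F is the dose-corrected ratio of oral to iv AUC0–∞.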

SMILES	AUC [1]	IC50 (Endothelin-1 receptor)	IC50 [2]	delta Log P [3]	logD (logD (pH 6.5))	bioavailability [4]
Cc1[nH]c([C@@H](Cc2cn(C)c3ccccc23)NC(=O)[C@H](CC(C)C)OC(=O)NC2CCCCC2)nc1C(=O)O	347 ng·h/mL	9.3 nM	54000 nM	> 6.1		
Cc1[nH]c([C@@H](Cc2cn(C)c3ccccc23)NC(=O)[C@@H](CC(=O)NC2CCCCC2)CC(C)C)nc1C(=O)O	81.7 ng·h/mL	29 nM	> 100000 nM	> 6.2		
Cc1oc([C@@H](Cc2cn(C)c3ccccc23)NC(=O)[C@H](CC(C)C)NC(=O)OC2CCCCC2)nc1C(=O)O	1360 ng·h/mL	41 nM	> 100000 nM	4.66		
Cc1[nH]c([C@@H](Cc2cn(C)c3ccccc23)NC(=O)[C@H](CC(C)C)NC(=O)OC2CCCCC2)nc1C(=O)O	168 ng·h/mL	76 nM	> 100000 nM	> 6.2		
Cc1[nH]c([C@@H](Cc2cn(C)c3ccccc23)NC(=O)[C@H](CC(C)C)NC(=O)CC2CCCCC2)nc1C(=O)O		470 nM	> 90000 nM	5.66		
Cc1[nH]c([C@@H](Cc2cn(C)c3ccccc23)NC(=O)[C@H](CC(C)C)NC(=O)NC2CCCCC2)nc1C(=O)O	4.33 ng·h/mL	11 nM	34000 nM	5.92		
COc1cccc(Oc2c(NS(=O)(=O)c3ccc(C(C)(C)C)cc3)ncnc2OCCO)c1				2.37	1.98	
Cc1oc([C@@H](Cc2cn(C)c3ccccc23)NC(=O)[C@H](CC(C)C)OC(=O)OC2CCCCC2)nc1C(=O)O	1760 ng·h/mL	17 nM	79000 nM	3.71		
CCCN(Cc1ccc(-c2ccccc2-c2nnn[nH]2)cc1)c1ncccc1C(=O)O				2.45	-0.85	
Cn1c(=O)c2[nH]cnc2n(C)c1=O.O [THEOPHYLLINE]				1.53	-0.12	
Cc1[nH]c([C@@H](Cc2cn(C)c3ccccc23)NC(=O)[C@H](CC(C)C)NC(=O)N(C)C2CCCCC2)nc1C(=O)O	103 ng·h/mL	1.8 nM	20000 nM	5.4		

Results, then the compound that gave them:

AUC [1]	IC50 (Endothelin-1 receptor)	IC50 [2]	delta Log P [3]	logD (logD (pH 6.5))	bioavailability [4]	SMILES
983 ng·h/mL	450 nM	> 100000 nM	4.59			Cc1oc([C@@H](Cc2cn(C)c3ccccc23)NC(=O)[C@H](CC(C)C)N(C)C(=O)NC2CCCCC2)nc1C(=O)O
		> 100000 nM	3.78			Cc1oc([C@@H](Cc2cn(C)c3ccccc23)NC(=O)[C@H](CC(C)C)NC(=O)CC2CCCCC2)nc1C(=O)O
815 ng·h/mL	21 nM	48000 nM	4.04			Cc1oc([C@@H](Cc2cn(C)c3ccccc23)NC(=O)[C@H](CC(C)C)OC(=O)NC2CCCCC2)nc1C(=O)O
833 ng·h/mL	25 nM	> 100000 nM	4.05			Cc1oc([C@@H](Cc2cn(C)c3ccccc23)NC(=O)[C@H](CC(C)C)NC(=O)N(C)C2CCCCC2)nc1C(=O)O
247 ng·h/mL	22 nM	> 100000 nM	> 6			Cc1[nH]c([C@@H](Cc2cn(C)c3ccccc23)NC(=O)[C@H](CC(C)C)N(C)C(=O)NC2CCCCC2)nc1C(=O)O
1840 ng·h/mL	4.6 nM	90000 nM	3.82		13.5%	Cc1oc([C@@H](Cc2cn(C)c3ccccc23)NC(=O)[C@H](CC(C)C)OC(=O)N(C)C2CCCCC2)nc1C(=O)O
292 ng·h/mL	310 nM	> 100000 nM	3.82			Cc1oc([C@@H](Cc2cn(C)c3ccccc23)NC(=O)[C@@H](CC(=O)NC2CCCCC2)CC(C)C)nc1C(=O)O
193 ng·h/mL	220 nM	> 100000 nM	> 6.1			Cc1oc([C@@H](Cc2cn(C)c3ccccc23)NC(=O)[C@H](CC(C)C)NC(=O)NC2CCCCC2)nc1C(=O)O
